Assay results from different studies.
Lines come from different studies, so protocols differ.
USP51: Ubiquitin carboxyl-terminal hydrolase 51 (USP51, Homo sapiens, UniProt Q70EK9)
DRD3: D(3) dopamine receptor (DRD3, Homo sapiens, UniProt P35462)
CA12: Carbonic anhydrase 12 (CA12, Homo sapiens, UniProt O43570)
SLC6A3: Sodium-dependent dopamine transporter (SLC6A3, Homo sapiens, UniProt Q01959)

SMILES	target	observed	action	technique	cell line	concentration	inhibition
COc1ccc(-c2oc3c(CC=C(C)C)c(O[C@@H]4O[C@H](CO)[C@@H](O)[C@H](O)[C@H]4O)cc(O)c3c(=O)c2O[C@@H]2O[C@@H](C)[C@H](O)[C@@H](O)[C@H]2O)cc1	USP51	enzyme activity	inhibitor	–	–	5 µM	7%
Cc1ccccc1N1CCN(CCCCN2C(=O)C3CCCN3C2=O)CC1 (centres unmarked)	DRD3	enzyme activity	inhibitor	–	–	10 µM	47.3%
CCOC(=O)C1CSc2[nH]c(=O)sc2C1c1cn(-c2ccccc2)nc1-c1ccccc1 (centres unmarked)	CA12	enzyme activity	inhibitor	absorbance	–	10 nM	10.6%
Cc1ccccc1N1CCN(CC(O)COc2ccc(C(=O)c3ccccc3)cc2)CC1 (centres unmarked)	DRD3	enzyme activity	inhibitor	–	–	10 µM	53.1%
CCOC(=O)C1CSc2[nH]c(=O)sc2C1c1cn(-c2ccccc2)nc1-c1ccc(Cl)cc1 (centres unmarked)	CA12	enzyme activity	inhibitor	absorbance	–	1 µM	73.2%
N[C@@H](CSSC[C@H](N)C(=O)O)C(=O)O	USP51	enzyme activity	inhibitor	–	–	5 µM	24%
Cc1ccc(-c2nn(-c3ccccc3)cc2C2c3sc(=O)[nH]c3SC3C(=O)N(c4ccccc4)C(=O)C32)cc1 (centres unmarked)	CA12	enzyme activity	inhibitor	absorbance	–	10 µM	73.9%
CC[C@H]1CN2CCc3cc(OC)c(OC)cc3[C@@H]2C[C@@H]1C[C@H]1NCCc2cc(OC)c(OC)cc21	USP51	enzyme activity	inhibitor	–	–	5 µM	20%
O=C1NC(=S)C(=Cc2cn(-c3ccccc3)nc2-c2ccc(Br)cc2)S1	CA12	enzyme activity	inhibitor	absorbance	–	10 µM	49.8%
COc1cc(C(C)=O)ccc1OCC(O)CN1CCN(c2cc(Cl)ccc2C)CC1 (centres unmarked)	DRD3	enzyme activity	inhibitor	–	–	10 µM	35.9%
O=C(O)CC(O)C(=O)O (centres unmarked)	USP51	enzyme activity	inhibitor	–	–	5 µM	31%
O=c1oc2cc(OCC(O)CN3CCN(c4ccc(F)cc4)CC3)ccc2c2c1CCC2 (centres unmarked)	DRD3	enzyme activity	inhibitor	–	–	10 µM	0%
O=C(c1ccc(Cl)cc1)N(Cc1ccccc1)C1CCCCC1	SLC6A3	cell-free assay	–	–	–	10 µM	48.8%
Clc1ccc(C(c2ccccc2)c2nnnn2CCCCN2CCC(CCCc3ccccc3)CC2)cc1 (centres unmarked)	SLC6A3	transporter uptake	inhibitor	–	HEK293	1 µM	69%
CCOC(=O)C1CSc2[nH]c(=O)sc2C1c1cn(-c2ccccc2)nc1-c1ccc(Br)cc1 (centres unmarked)	CA12	enzyme activity	inhibitor	absorbance	–	10 µM	81%
Clc1ccc(C(c2ccc(Cl)cc2)c2nnnn2CCCN2CCC(CCCc3ccccc3)CC2)cc1	SLC6A3	transporter uptake	inhibitor	–	HEK293	1 µM	19.8%
CC(=O)Nc1ccc(N2C(=O)CC(NCCc3ccccc3)C2=O)cc1 (centres unmarked)	DRD3	enzyme activity	inhibitor	–	–	10 µM	5.54%
Clc1ccc(C(c2ccccc2)c2nnnn2CCCCN2CCC(CCc3ccccc3)CC2)cc1 (centres unmarked)	SLC6A3	transporter uptake	inhibitor	–	HEK293	1 µM	74.6%
OC(CNCc1cccc(Oc2nnnn2-c2ccccc2)c1)c1ccccc1 (centres unmarked)	DRD3	enzyme activity	inhibitor	–	–	10 µM	29.3%
Nc1ncnc2c1ncn2[C@@H]1O[C@H](CO)[C@@H](O)[C@H]1O	USP51	enzyme activity	inhibitor	–	–	5 µM	24%
Clc1ccc(C(c2ccc(Cl)cc2)c2nnnn2CCCCN2CCN(CCCc3ccccc3)CC2)cc1	SLC6A3	transporter uptake	inhibitor	–	HEK293	1 µM	72.7%
O=C1C[C@@H](c2ccccc2)Oc2cc(O)cc(O)c21	USP51	enzyme activity	inhibitor	–	–	5 µM	2%
COc1ccc(S(N)(=O)=O)cc1C(=O)NCCCN1CCN(c2ccccc2OC)CC1	DRD3	enzyme activity	inhibitor	–	–	10 µM	21.6%
O=C(/C=C/C=C/c1ccc2c(c1)OCO2)N1CCCCC1	USP51	enzyme activity	inhibitor	–	–	5 µM	31%
N#CC1CSc2[nH]c(=O)sc2C1c1cn(-c2ccccc2)nc1-c1ccc(Br)cc1 (centres unmarked)	CA12	enzyme activity	inhibitor	absorbance	–	10 nM	28.1%
Cc1ccccc1OCC(O)CN1CCN(CC(O)COc2ccccc2C)CC1 (centres unmarked)	DRD3	enzyme activity	inhibitor	–	–	10 µM	-12.1%
O=c1c(-c2ccc(O)cc2)coc2cc(O)ccc12	USP51	enzyme activity	inhibitor	–	–	5 µM	10%
Clc1ccc(C(c2ccc(Cl)cc2)c2nnnn2CCCN2CCC(Cc3ccccc3)CC2)cc1	SLC6A3	transporter uptake	inhibitor	–	HEK293	1 µM	90.8%
CCOC(=O)C1CSc2[nH]c(=O)sc2C1c1cn(-c2ccccc2)nc1-c1ccc(C)cc1 (centres unmarked)	CA12	enzyme activity	inhibitor	absorbance	–	0.1 µM	28%
